# Test results: ChEMBL document CHEMBL4622920, “Synthesis and evaluation of heterocycle structures as potential inhibitors of Mycobacterium tuberculosis UGM” (Bioorg Med Chem, 2020)
# Active and inactive are the calls of the source. No cut-off for these calls is given here.
# Columns and labels:
# [1] = system: Mycobacterium tuberculosis; assay: Displacement of UDP-fluorescein from non-reduced form of Mycobacterium tuberculosis UDP-galactopyranose mutase by fluorescence polarization assay relative to control; parameters: concentration or dose not given beside the values; conditions: concentration not given here
# In short: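 Single-point fluorescence polarization competition with inhibitor at 1 mM final. Non-reduced recombinant Mt UGM at 580 nM with 18 nM UDP-fluorescein probe. Read at room temperature in sodium phosphate buffer pH 7.0. Reported as percent inhibition; screening also done at 100 µM. Kd followed when inhibition at 1 mM exceeded 30%.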
# [2] = Displacement of UDP-fluorescein from non-reduced form of Mycobacterium tuberculosis UDP-galactopyranose mutase by fluorescence polarization assay
# In short: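 Recombinant Mt UGM (pET-29b construct) used dialysed and non-reduced at 580 nM. UDP-fluorescein probe at 18 nM. Inhibitors titrated over 0–1 mM. Kd derived from competitive fluorescence polarization. Probe affinity measured by enzyme dilutions in 50 mM sodium phosphate pH 7.0 at room temperature, in triplicate.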
# [3] = system: Mycobacterium tuberculosis; assay: Antitubercular activity against Mycobacterium tuberculosis mc2 6230 assessed as inhibition of bacterial growth incubated for 7 days by broth dilution method; format: functional; conditions: mc2 6230, 168 h
# In short: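 Pantothenate-auxotrophic Mt mc²6230 grown in 7H9/OADC plus 109 µM pantothenic acid at 37°C without agitation. Broth microdilution started from culture at OD600 0.05. Twofold series covered 1.5–100 µg/ml. Plates were read after 7 days at 37°C. MIC is the lowest concentration with no visible turbidity change. Duplicates were run on three independent occasions.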
# [4] = system: Mycobacterium tuberculosis; assay: Inhibition of reduced form of Mycobacterium tuberculosis UDP-galactopyranose mutase assessed as conversion of UDP-Galf to UDP-Galp at 0.5 mM using UDP-Galf as substrate compound incubated with enzyme at 5 mins after enzyme reduction with sodium dithionite by HPLC analysis relative to control
# In short: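 Recombinant Mt UGM (60 nM) in 100 mM NaH₂PO₄ pH 7.4 at room temperature. Enzyme pre-incubated 5 min, then reduced with 12.5 mM sodium dithionite and incubated with or without inhibitor. UDP-α-Galf (25 µM final) added. Samples taken at five times and quenched in liquid N₂. Conversion to UDP-Galp quantified by C18 HPLC with UV detection at 262 nm.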
# [5] = system: Mycobacterium tuberculosis; assay: Antitubercular activity against Mycobacterium tuberculosis mc2 6230 assessed as inhibition of bacterial growth at 30 ng/ml incubated for 7 days by broth dilution method; format: functional, organism-based
# In short: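 Mt mc²6230 pantothenate auxotroph grown at 37°C static in 7H9 broth with OADC and 109 µM pantothenic acid. Log-phase culture diluted to OD600 0.05. Compound serially diluted 2-fold from a 10 mg/ml DMSO stock. Plates wrapped and incubated at 37°C for 7 days. Isoniazid served as positive control and DMSO as vehicle control. Growth was read visually as turbidity.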
SMILES,inhibition [1] [%],Kd [2] [µM],other results
O=C1O/C(=C(/I)c2ccccc2)Cn2c1c(I)c1ccccc12,22.8,,
O=C(O)C(Cc1ccc(I)cc1)NC1NC(c2ccc(Cl)c(Cl)c2)=CS1 (centres undefined),,8,
C/C(I)=C1/Cn2c(c(I)c3ccccc32)C(=O)O1,14.9,,
CC1=C(c2ccc(-c3ccccc3)cc2)C(=O)O/C1=C\C(C)C,19.2,,
CC1=C(c2cc3ccccc3o2)C(=O)O/C1=C\C(C)C,0,,
CC1=C(Br)C(=O)O/C1=C\C(C)C,7.3,,
CC1=C(c2ccc(F)cc2)C(=O)O/C1=C\C(C)C,9,,
C#CCn1c(C(=O)O)c(I)c2cc3c(cc21)OCO3,46.2,220,
CCCCC#C/C=C1\Cn2c(c(I)c3ccccc32)C(=O)O1,,66,MIC [3]: 6.2 µg/mL; inhibition [4]: 72.9%
C[N+](C)(C)CC(=O)N/N=C/c1ccc(O)c(O)c1,,3,
COc1ccc2cc(C3=C(C)/C(=C/C(C)C)OC3=O)ccc2c1,7.4,,
O=C1O/C(=C/I)Cn2c1c(I)c1cc(F)ccc12,19.1,,
CC1=C(c2ccncc2)C(=O)O/C1=C\C(C)C,3,,
C#CCn1c(C(=O)O)c(I)c2ccccc21,7.4,,
NNC(=O)c1ccncc1,,,inhibition [5]: Active
COC(=O)c1[nH]c2cc3c(cc2c1I)OCO3,23.1,,
CC1=C(c2ccoc2)C(=O)O/C1=C\C(C)C,5.2,,
O=C1O/C(=C/I)Cn2c1c(I)c1ccccc12,61.6,2000,
COC(=O)c1cn(Cc2ccccc2)c2ccccc12,5.1,,
CCCCC#C/C=C1\Cn2c(c(I)c3cc4c(cc32)OCO4)C(=O)O1,,58.3,MIC [3]: 3.1 µg/mL; inhibition [4]: 60.2%
C#CCn1c(C(=O)O)c(I)c2cc(OC)ccc21,15,,
CCCCC#C/C=C1\Cn2c(c(I)c3cc(OC)ccc32)C(=O)O1,,61.3,MIC [3]: 50 µg/mL; inhibition [4]: 95.5%
C#CCn1c(C(=O)OC)cc2cc(F)ccc21,0,,
COC(=O)c1cc2ccccc2[nH]1,2,,
COC(=O)c1[nH]c2ccccc2c1I,11.5,,
O=c1ccn([C@@H]2O[C@H](COP(=O)(O)OP(=O)(O)O[C@H]3O[C@@H]([C@H](O)CO)C(F)(F)C3(F)F)[C@@H](O)[C@H]2O)c(=O)[nH]1,,53,
